pIC50, pKd: −log10 of the molar value. Calls of active or inactive are those of the source. The rule behind the calls is not given here.

This note sets out measurements from ChEMBL document CHEMBL1142988 (J Med Chem, 2007).

A short description of experiment [1]: Antagonist activity at native AMPA receptor assessed as fDR-VRP reduction of neonatal rat spinal cord motorneurones. In kind it is functional. Summed up: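 Neonatal (1-5-day-old, non-anaesthetized) rat hemisected spinal cord. Concentration-response curves for antagonist (5 min applications) on the fast component of the dorsal root-evoked ventral root potential, with 2 mM MgSO4 and 50 µM (R)-AP5 (30 min preincubation) to block NMDA receptors; mean ± SEM, n = 3.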

Experiment [2] concerns the target Glutamate receptor ionotropic, kainate 1 (Rattus norvegicus, UniProt P22756). Briefly: Activity at native GLUK5 kainate receptor assessed as antagonism of kainite-induced depolarization of neonatal non-anaesthetised rat dorsal root fibres.
The target in experiment [3] is Glutamate receptor ionotropic, kainate 1 (Homo sapiens) (UniProt P39086). Briefly: Antagonist activity at human recombinant GLUK5/GLUK2 expressed in HEK293 cells assessed as inhibition of glutamate-stimulated calcium influx by FLIPR assay. It counts as functional, cell-based.
Experiment [4] is described as follows: Antagonist activity at human recombinant GLUK6/GLUK2 expressed in HEK293 cells assessed as inhibition of glutamate-stimulated calcium influx by FLIPR assay. It counts as functional, cell-based.
Experiment [5] deals with Glutamate receptor ionotropic, kainate 2 (Homo sapiens, UniProt Q13002). Briefly: Antagonist activity at human recombinant GLUK6 expressed in HEK293 cells assessed as inhibition of glutamate-stimulated calcium influx by FLIPR assay. It counts as functional, cell-based.
Experiment [6] addresses Glutamate receptor ionotropic, kainate 1 (Homo sapiens) (UniProt P39086). The experiment is described as follows: Antagonist activity at human recombinant GLUK5 receptor expressed in HEK293 cells assessed as inhibition of glutamate-stimulated calcium influx by FLIPR assay. In kind it is functional, cell-based. Summed up:
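Human GLUK5(Q) cells (Bmax of [3H]kainate binding 1.7 pmol/mg) loaded with calcium dye and read on FLIPR. Kb derived from IC50 by Cheng-Prusoff. Mean ± SEM, n = 3.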

A short description of experiment [7]: Antagonist activity at human recombinant GLUK5/GLUK6 expressed in HEK293 cells assessed as inhibition of glutamate-stimulated calcium influx by FLIPR assay. In kind it is functional, cell-based.
A further experiment concerns the target Glutamate receptor 2 (Homo sapiens, UniProt P42262). The experiment is described as follows: Antagonist activity at human recombinant GLUA2-AMPA receptor expressed in HEK293 cells assessed as inhibition of glutamate-stimulated calcium influx by FLIPR assay. In kind it is functional, cell-based.
The nature of experiment [8]: Activity at native AMPA receptor assessed as antagonism of (S)-5-fluoriwillardiine-induced depolarization of neonatal rat spinal cord motorneurones. In kind it is functional.
Experiment [9] addresses T1, Glutamate NMDA receptor (Rattus norvegicus) (UniProt P35439+Q00959+Q00960+Q00961+Q62645+Q8VHN2+Q9R1M7). Briefly: Antagonist activity at NMDA receptor assessed as inhibition of NMDA-induced depolarization of neonatal rat spinal cord motoneurons at 1 uM. It counts as functional.
Experiment [10] concerns the target Metabotropic glutamate receptor 5 (Rattus norvegicus) (UniProt P31424). The experiment is described as follows: Antagonist activity at mGlu5 receptor assessed as inhibition of DHPG-induced depolarization of neonatal rat spinal cord motoneurons at 1 uM. It counts as functional.
Experiment [11] concerns the target Metabotropic glutamate receptor 1 (Rattus norvegicus) (UniProt P23385). Briefly: Antagonist activity at mGlu1 receptor assessed as inhibition of DHPG-induced depolarization of neonatal rat spinal cord motoneurons at 1 uM. It counts as functional.
Experiment [12] deals with T1, Glutamate NMDA receptor (Rattus norvegicus). Briefly: Antagonist activity at NMDA receptor assessed as inhibition of NMDA-induced depolarization of neonatal rat spinal cord motoneurons at 10 uM. It counts as functional.
In experiment [13] the target is Metabotropic glutamate receptor 1 (Rattus norvegicus) (UniProt P23385). Briefly: Antagonist activity at mGlu1 receptor assessed as inhibition of DHPG-induced depolarization of neonatal rat motoneurons at 10 uM. It counts as functional.
Experiment [14] addresses Metabotropic glutamate receptor 5 (Rattus norvegicus) (UniProt P31424). Briefly: Antagonist activity at mGlu5 receptor assessed as inhibition of DHPG-induced depolarization of neonatal rat spinal cord motoneurons at 10 uM. It counts as functional.
Experiment [15] can be described thus: Antagonist activity at human recombinant GLUK6/GLUK2 expressed in HEK293 cells assessed as inhibition of glutamate-stimulated calcium influx at 100 uM by FLIPR assay. In kind it is functional.

Sequence of Glutamate receptor 2 (P42262 whole entry): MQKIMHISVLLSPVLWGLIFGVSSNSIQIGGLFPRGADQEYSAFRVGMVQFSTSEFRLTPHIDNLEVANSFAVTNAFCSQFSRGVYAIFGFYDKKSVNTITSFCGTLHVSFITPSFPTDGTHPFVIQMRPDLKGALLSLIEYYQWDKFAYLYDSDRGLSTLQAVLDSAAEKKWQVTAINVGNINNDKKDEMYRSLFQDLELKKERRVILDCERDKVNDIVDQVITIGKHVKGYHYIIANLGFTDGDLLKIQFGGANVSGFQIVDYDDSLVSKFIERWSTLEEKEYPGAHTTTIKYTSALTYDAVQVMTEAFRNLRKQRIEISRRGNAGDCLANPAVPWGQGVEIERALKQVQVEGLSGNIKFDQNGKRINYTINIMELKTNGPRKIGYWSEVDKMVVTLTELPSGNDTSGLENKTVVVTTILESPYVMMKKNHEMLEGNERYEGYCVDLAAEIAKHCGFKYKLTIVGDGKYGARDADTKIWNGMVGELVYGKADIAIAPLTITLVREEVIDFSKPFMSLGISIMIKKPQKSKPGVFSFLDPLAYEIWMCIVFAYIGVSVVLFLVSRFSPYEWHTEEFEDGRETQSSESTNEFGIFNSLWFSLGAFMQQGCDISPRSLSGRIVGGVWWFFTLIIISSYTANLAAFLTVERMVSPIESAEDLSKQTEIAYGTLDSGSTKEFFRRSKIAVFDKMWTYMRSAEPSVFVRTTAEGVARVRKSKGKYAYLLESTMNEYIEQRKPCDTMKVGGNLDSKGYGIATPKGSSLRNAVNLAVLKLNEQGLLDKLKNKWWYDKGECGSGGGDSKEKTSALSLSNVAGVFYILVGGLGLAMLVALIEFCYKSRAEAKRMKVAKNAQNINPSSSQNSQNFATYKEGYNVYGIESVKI
Sequence of Glutamate receptor ionotropic, kainate 1 (Homo sapiens) (P39086 whole entry): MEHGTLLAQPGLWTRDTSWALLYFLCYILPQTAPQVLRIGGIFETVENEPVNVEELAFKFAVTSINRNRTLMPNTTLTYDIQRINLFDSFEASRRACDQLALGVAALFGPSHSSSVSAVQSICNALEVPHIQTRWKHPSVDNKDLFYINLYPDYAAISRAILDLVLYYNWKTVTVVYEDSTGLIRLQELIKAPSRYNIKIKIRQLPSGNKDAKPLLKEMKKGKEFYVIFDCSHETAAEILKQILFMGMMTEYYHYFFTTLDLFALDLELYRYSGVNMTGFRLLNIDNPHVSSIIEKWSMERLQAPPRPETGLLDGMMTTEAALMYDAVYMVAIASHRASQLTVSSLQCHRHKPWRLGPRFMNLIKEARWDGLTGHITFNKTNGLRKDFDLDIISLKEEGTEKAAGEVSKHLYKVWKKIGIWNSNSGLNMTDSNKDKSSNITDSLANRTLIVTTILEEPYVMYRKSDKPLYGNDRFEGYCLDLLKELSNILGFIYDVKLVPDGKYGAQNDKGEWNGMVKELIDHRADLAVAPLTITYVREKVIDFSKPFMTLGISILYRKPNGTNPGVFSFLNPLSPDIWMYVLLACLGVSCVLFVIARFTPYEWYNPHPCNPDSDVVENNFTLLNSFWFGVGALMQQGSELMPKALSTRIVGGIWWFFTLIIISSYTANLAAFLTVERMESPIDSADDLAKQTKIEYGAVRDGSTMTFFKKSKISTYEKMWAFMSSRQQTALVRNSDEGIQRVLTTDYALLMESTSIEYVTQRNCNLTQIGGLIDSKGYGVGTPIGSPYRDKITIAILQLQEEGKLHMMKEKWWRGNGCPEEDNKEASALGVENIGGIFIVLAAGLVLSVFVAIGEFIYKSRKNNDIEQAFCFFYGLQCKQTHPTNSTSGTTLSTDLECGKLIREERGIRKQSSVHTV
Sequence of Glutamate receptor ionotropic, kainate 1 (P22756 whole entry): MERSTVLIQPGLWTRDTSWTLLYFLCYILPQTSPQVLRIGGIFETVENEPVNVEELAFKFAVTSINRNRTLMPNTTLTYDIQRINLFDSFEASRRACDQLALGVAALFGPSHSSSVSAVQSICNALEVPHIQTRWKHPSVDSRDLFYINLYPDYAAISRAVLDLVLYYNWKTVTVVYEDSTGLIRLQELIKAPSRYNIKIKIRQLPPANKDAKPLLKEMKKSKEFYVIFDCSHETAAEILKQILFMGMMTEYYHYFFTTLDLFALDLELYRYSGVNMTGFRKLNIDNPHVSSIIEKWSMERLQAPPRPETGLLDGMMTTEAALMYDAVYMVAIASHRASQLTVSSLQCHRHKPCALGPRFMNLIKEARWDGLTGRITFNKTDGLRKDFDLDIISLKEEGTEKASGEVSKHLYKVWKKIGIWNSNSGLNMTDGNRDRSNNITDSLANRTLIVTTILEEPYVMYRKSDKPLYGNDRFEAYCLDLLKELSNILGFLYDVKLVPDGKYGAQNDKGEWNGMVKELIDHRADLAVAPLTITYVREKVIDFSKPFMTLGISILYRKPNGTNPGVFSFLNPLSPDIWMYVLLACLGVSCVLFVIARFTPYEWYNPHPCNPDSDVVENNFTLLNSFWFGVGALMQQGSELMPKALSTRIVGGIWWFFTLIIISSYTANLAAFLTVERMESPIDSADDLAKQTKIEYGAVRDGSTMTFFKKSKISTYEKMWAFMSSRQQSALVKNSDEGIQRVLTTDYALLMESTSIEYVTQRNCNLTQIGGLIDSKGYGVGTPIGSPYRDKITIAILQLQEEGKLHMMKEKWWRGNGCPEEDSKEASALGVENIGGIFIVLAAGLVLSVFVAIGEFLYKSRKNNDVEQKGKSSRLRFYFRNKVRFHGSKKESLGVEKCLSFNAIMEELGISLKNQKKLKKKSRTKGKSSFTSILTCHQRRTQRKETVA
Sequence of Glutamate receptor ionotropic, kainate 2 (Q13002 whole entry): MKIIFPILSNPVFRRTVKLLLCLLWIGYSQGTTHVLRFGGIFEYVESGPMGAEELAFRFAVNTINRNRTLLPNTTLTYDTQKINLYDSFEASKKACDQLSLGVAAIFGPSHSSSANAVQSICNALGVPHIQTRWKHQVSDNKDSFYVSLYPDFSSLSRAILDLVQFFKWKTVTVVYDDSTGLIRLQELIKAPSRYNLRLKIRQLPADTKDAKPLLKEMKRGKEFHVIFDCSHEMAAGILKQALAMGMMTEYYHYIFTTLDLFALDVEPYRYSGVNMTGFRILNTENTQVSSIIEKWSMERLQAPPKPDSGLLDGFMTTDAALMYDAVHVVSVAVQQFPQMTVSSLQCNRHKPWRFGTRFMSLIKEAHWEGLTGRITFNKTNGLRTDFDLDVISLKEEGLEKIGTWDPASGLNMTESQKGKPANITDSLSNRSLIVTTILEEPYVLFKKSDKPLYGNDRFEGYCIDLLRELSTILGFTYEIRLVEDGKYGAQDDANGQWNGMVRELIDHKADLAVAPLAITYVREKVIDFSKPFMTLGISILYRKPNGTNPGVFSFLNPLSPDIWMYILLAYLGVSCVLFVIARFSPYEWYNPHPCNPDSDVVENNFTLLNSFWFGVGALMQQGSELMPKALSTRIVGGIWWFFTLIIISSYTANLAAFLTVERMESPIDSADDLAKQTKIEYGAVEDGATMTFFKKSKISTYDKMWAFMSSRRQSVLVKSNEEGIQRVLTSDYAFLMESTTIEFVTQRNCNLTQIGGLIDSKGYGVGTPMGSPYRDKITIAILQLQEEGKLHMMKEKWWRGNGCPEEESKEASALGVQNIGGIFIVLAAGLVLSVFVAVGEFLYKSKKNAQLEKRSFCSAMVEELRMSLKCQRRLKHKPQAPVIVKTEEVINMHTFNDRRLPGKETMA
Sequence of Metabotropic glutamate receptor 5 (Rattus norvegicus) (P31424 21-1203 limits assumed): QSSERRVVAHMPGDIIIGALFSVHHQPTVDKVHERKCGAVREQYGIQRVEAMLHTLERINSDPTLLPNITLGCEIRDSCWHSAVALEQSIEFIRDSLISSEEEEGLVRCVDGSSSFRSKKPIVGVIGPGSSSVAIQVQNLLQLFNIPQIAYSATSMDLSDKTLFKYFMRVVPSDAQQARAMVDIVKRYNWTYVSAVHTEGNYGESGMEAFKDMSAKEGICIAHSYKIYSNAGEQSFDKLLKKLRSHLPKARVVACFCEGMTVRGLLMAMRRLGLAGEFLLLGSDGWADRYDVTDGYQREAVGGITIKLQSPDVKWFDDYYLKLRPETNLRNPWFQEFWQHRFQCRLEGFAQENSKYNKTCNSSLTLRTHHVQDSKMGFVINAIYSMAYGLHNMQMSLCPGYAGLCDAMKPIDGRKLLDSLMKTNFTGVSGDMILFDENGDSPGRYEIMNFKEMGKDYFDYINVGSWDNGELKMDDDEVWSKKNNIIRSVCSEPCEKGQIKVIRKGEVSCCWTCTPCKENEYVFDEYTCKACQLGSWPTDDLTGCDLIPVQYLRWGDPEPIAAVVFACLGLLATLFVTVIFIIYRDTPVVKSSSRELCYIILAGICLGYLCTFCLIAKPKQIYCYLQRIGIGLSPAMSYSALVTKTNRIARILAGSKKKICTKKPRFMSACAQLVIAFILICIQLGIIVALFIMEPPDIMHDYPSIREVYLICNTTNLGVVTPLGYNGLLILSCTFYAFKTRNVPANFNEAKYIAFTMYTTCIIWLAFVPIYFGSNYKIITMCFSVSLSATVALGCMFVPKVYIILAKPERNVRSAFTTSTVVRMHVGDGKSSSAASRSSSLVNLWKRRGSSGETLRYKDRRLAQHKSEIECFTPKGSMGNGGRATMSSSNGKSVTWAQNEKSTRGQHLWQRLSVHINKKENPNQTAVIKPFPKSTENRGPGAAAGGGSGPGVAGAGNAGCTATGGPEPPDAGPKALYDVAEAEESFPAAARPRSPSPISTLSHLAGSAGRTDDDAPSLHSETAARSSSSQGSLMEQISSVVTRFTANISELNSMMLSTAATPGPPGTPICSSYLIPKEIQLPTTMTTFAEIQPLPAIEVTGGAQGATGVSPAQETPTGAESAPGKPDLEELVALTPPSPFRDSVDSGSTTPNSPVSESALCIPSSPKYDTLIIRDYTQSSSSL

As a reminder, the pIC50 is the IC50 on a negative log10 scale, so that one unit is a factor of ten. `N[C@@H](Cn1cc(I)c(=O)n(Cc2ccccc2C(=O)O)c1=O)C(=O)O`: in experiment [1], the pIC50 was 4.13.
Broadly, the pKd is the Kd on a negative log10 scale, so that one unit is a factor of ten. With `N[C@@H](Cn1cc(Br)c(=O)n(Cc2ccsc2C(=O)O)c1=O)C(=O)O`, the pIC50 in [1] was 4.37. Moreover, in [2], the pKd is 7.60.
The term Kb denotes the equilibrium dissociation constant of an antagonist, usually derived from a functional assay. Turning to `N[C@@H](Cn1ccc(=O)n(Cc2ccccc2C(=O)O)c1=O)C(=O)O`, the pIC50 in experiment [1] was 3.97; in experiment [4], below 3.52; in [5], below 3.52; on Glutamate receptor 2, below 3.52. The Kb in [3] was determined as 1 µM; in experiment [6] it was 0.6 µM; in experiment [7], 0.8 µM.
On to `N[C@@H](Cn1cc(C(F)(F)F)c(=O)n(Cc2ccsc2C(=O)O)c1=O)C(=O)O`, for which the pIC50 in experiment [1] was 4.26. In experiment [2], the pKd is 7.26.
For `N[C@@H](Cn1ccc(=O)n(Cc2ccoc2C(=O)O)c1=O)C(=O)O`, in experiment [1], the pIC50 is 4.93. Moreover, in experiment [2], the pKd was 5.73.
For `Cc1cn(C[C@H](N)C(=O)O)c(=O)n(Cc2cc(-c3ccccc3)sc2C(=O)O)c1=O`, the values for the pKd in experiment [8] and in experiment [2] were 3.97 and 7.92, respectively. Besides, the outcome in experiment [9], in [10] and in experiment [11] was inactive. For the same compound, the pIC50 was 4.78 in experiment [1], below 4.00 in [4], below 4.00 in [5] and below 4.00 on Glutamate receptor 2. Moreover, the Kb in experiment [3] came out at 0.005 µM; in experiment [6] it was 0.007 µM.
Turning to `Cc1cn(C[C@H](N)C(=O)O)c(=O)n(Cc2ccccc2C(=O)O)c1=O`, the pIC50 in [1] is 4.29. Moreover, the pKd in experiment [2] was 7.64.
Broadly, the inhibition is the relative decrease from the control value, in per cent. As for `Cc1cn(C[C@H](N)C(=O)O)c(=O)n(Cc2ccsc2C(=O)O)c1=O`, the pKd in experiment [8] is 4.08; in experiment [2], 7.74. For the same compound, the result in [12], in [13] and in [14] was inactive. Moreover, the pIC50 was 4.79 in experiment [1], below 4.00 in [4], below 4.00 in [5] and below 4.00 on Glutamate receptor 2. For the same compound, the Kb in experiment [3] stood at 0.008 µM; in experiment [6], 0.01 µM. Moreover, in experiment [15], the inhibition at 100 µM was found to be 27%.
Consider `NS(=O)(=O)c1cccc2c1c([N+](=O)[O-])cc1nc(O)c(O)nc12` [NBQX], for which the pIC50 in experiment [4] was 3.87; in [7], 4.55.
Regarding `Cc1cn(C[C@H](N)C(=O)O)c(=O)n(Cc2c(C(=O)O)sc(Br)c2Br)c1=O`, in [1], the pIC50 is 5.55. Also, the pKd in [2] was 8.00.
As to `N#Cc1cc2c(cc1[N+](=O)[O-])=NC(=O)C(=O)N=2`, in experiment [2], the pKd is 5.86.
For `N[C@@H](Cn1ccc(=O)n(Cc2ccsc2C(=O)O)c1=O)C(=O)O`, the pKd is 4.15 in experiment [8] and 6.98 in experiment [2]. In addition, the pIC50 in [1] is 4.51; in experiment [4], below 4.00; in experiment [5], below 4.00; on Glutamate receptor 2, below 4.00. Moreover, the Kb in experiment [3] came to 0.18 µM; in experiment [6], 0.12 µM; in experiment [7] it was 0.12 µM.
As for `Cc1cn(C[C@H](N)C(=O)O)c(=O)n(Cc2ccoc2C(=O)O)c1=O`, the pIC50 in experiment [1] is 4.60. The pKd in experiment [2] is 7.10.
For `N[C@@H](Cn1cc(Br)c(=O)n(Cc2ccccc2C(=O)O)c1=O)C(=O)O`, in that order: 4.19 and 6.99.
For `N[C@@H](Cn1cc(F)c(=O)n(Cc2ccccc2C(=O)O)c1=O)C(=O)O`, in that order: 4.73 and 6.45.
